Measured values reported in ChEMBL document CHEMBL5712071, “BET bromodomain protein inhibition is a therapeutic option for medulloblastoma” (Oncotarget, 2013).
Activity calls are given as the source filed them. The rule behind the calls is not given here.

Legend:
[1] = tested on: D341 cell line; experiment: Induction of senescence in human D341 cells assessed as increase in population of cells in G1 phase at 500 nM incubated for 72 hrs by fluorometric SA-beta-gal activity assay; type: functional, cell-based
How it was run: (§1)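 Senescence read as fluorometric SA-β-gal activity. Cells seeded 2 × 10^3 per well in triplicate and allowed 24h to adhere, then exposed to 500 nM JQ1 or DMSO control for 72h. Assayed per kit protocol. Experiments repeated at least 3 times.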

[2] = tested on: Daoy; experiment: Anti-proliferative activity against human Daoy cells assessed as reduction in cell viability incubated for 72 hrs by MTT assay; type: functional, cell-based
How it was run: (§2)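 Cells seeded in triplicate at 2 × 10^3 per well and allowed to adhere for 24h. JQ1 was given as serial dilutions in full medium, 1nM-6µM, from a 10 mM DMSO stock. Viability was read by MTT at each time point and IC50 derived from dose-response curves. Culture media were RPMI 1640/10% FCS for HD-MB3 (plus 1% NEAA), ONS-76, Daoy and UW-228, and EMEM/10% FCS for D-283 and D-341.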

[3] = tested on: D283 Med; experiment: Anti-proliferative activity against human D283 cells assessed as reduction in cell viability incubated for 72 hrs by MTT assay; type: functional, cell-based; how it was run: as §2
[4] = tested on: Daoy; experiment: Induction of apoptosis in human Daoy cells assessed as increase in population of cells in sub-G1 phase at 500 nM incubated for 72 hrs by ELISA; type: functional, cell-based
[5] = biological target: Bromodomain-containing protein 4 (Homo sapiens) (UniProt O60885); conditions: D341 cell line, dose 500.0 nM, time 72.0 hrs
[6] = tested on: UW228; experiment: Induction of senescence in human UW228 cells assessed as increase in population of cells in G1 phase at 500 nM incubated for 72 hrs by fluorometric SA-beta-gal activity assay; type: functional, cell-based; how it was run: as §1
[7] = tested on: ONS-76; experiment: Induction of apoptosis in human ONS-76 cells assessed as increase in population of cells in G1 phase at 500 nM incubated for 72 hrs by flow cytometry; type: functional, cell-based
[8] = biological target: Bromodomain-containing protein 4 (Homo sapiens) (UniProt O60885); conditions: HD-MB03, dose 500.0 nM, time 6-24 hrs
[9] = biological target: Bromodomain-containing protein 4 (Homo sapiens) (UniProt O60885); conditions: D283 Med, dose 500.0 nM, time 24.0 hrs
[10] = tested on: HD-MB03; experiment: Anti-proliferative activity against human HD-MB03 cells assessed as reduction in cell viability incubated for 72 hrs by MTT assay; type: functional, cell-based; conditions: HD-MB03, 72 h; how it was run: as §2
[11] = tested on: D341 cell line; experiment: Anti-proliferative activity against human D341 cells assessed as reduction in cell viability incubated for 96 hrs by MTT assay; type: functional, cell-based; conditions: D341, 96 h; how it was run: as §2
[12] = tested on: Daoy; experiment: Induction of apoptosis in human Daoy cells assessed as increase in population of cells in sub-G1 phase at 500 nM incubated for 72 hrs by flow cytometry; type: functional, cell-based
How it was run: (§3)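 Cells were cultured with 500 nM JQ1 or DMSO control, trypsinised and washed 3 times in PBS. DNA was stained with propidium iodide for 15 min and DNA content analysed by flow cytometry to give G1 and sub-G1 fractions.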

[13] = tested on: Mus musculus; experiment: […] of cell proliferation in female athymic (nu/nu) mouse xenografted with human HD-MB03 cells as reduction in number of proliferating cells in tumor at 50 mg/kg, ip administered at 0, 12, 24 and 36 hrs over 2-day course by immunostaining and hematoxylin-eosin staining; type: functional, organism-based
How it was run: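 HD-MB3 cells in Matrigel (2 × 10^7) injected subcutaneously into the left flank of 4-week-old female nu/nu mice. Given JQ1 50 mg/kg i.p. or DMSO vehicle at 0, 12, 24 and 36h; killed 4h after the last dose. Fixed 5 µm tumour sections underwent pH 6.0 retrieval and Ki67 (1:25) immunostaining with H&E; positive cells quantified, 3 tumours per group.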

[14] = tested on: D283 Med; experiment: Induction of apoptosis in human D283 cells assessed as increase in population of cells in G1 phase at 500 nM incubated for 72 hrs by flow cytometry; type: functional, cell-based; how it was run: as §3
[15] = tested on: Daoy; experiment: Anti-proliferative activity against human Daoy cells assessed as reduction in cell viability incubated for 120 hrs by MTT assay; type: functional, cell-based; how it was run: as §2
[16] = tested on: ONS-76; experiment: Anti-proliferative activity against human ONS-76 cells assessed as reduction in cell viability incubated for 120 hrs by MTT assay; type: functional, cell-based; conditions: ONS-76, 120 h; how it was run: as §2
[17] = tested on: UW228; experiment: Anti-proliferative activity against human UW228 cells assessed as reduction in cell viability incubated for 120 hrs by MTT assay; type: functional, cell-based; conditions: UW228, 120 h; how it was run: as §2
[18] = tested on: UW228; experiment: Induction of apoptosis in human UW228 cells assessed as increase in population of cells in G1 phase at 500 nM incubated for 72 hrs by flow cytometry; type: functional, cell-based
[19] = tested on: D283 Med; experiment: Anti-proliferative activity against human D283 cells assessed as reduction in cell viability incubated for 48 hrs by MTT assay; type: functional, cell-based; how it was run: as §2
[20] = tested on: D341 cell line; experiment: Antiproliferative activity against human D341 cells at 500 nM incubated for 72 hrs by BrdU ELISA method; type: functional, cell-based
How it was run: (§4)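 Cells seeded in triplicate at 2 × 10^3 per well with 24h adherence, then treated with 500 nM JQ1 or DMSO control for 72h. Proliferation was measured by BrdU incorporation ELISA. Experiments were run independently at least 3 times.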

[21] = tested on: UW228; experiment: Antiproliferative activity against human UW228 cells at 500 nM incubated for 72 hrs by BrdU ELISA method; type: functional, cell-based; how it was run: as §4
[22] = tested on: Daoy; experiment: Induction of apoptosis in human Daoy cells assessed as increase in population of cells in G1 phase at 500 nM incubated for 72 hrs by ELISA; type: functional, cell-based
[23] = tested on: HD-MB03; experiment: Antiproliferative activity against human HD-MB03 cells at 500 nM incubated for 72 hrs by BrdU ELISA method; type: functional, cell-based; how it was run: as §4
[24] = biological target: Bromodomain-containing protein 4 (Homo sapiens) (UniProt O60885); conditions: ONS-76, dose 500.0 nM, time 72.0 hrs
[25] = tested on: HD-MB03; experiment: Induction of apoptosis in human HD-MB03 cells assessed as increase in population of cells in sub-G1 phase at 500 nM incubated for 72 hrs by ELISA; type: functional, cell-based
[26] = tested on: D341 cell line; experiment: Anti-proliferative activity against human D341 cells assessed as reduction in cell viability incubated for 72 hrs by MTT assay; type: functional, cell-based; conditions: D341, 72 h; how it was run: as §2
[27] = tested on: ONS-76; experiment: Anti-proliferative activity against human ONS-76 cells assessed as reduction in cell viability incubated for 48 hrs by MTT assay; type: functional, cell-based; conditions: ONS-76, 48 h; how it was run: as §2
[28] = tested on: HD-MB03; experiment: Antitumor activity against human HD-MB03 cells xenografted in female athymic (nu/nu) mouse assessed as reduction in tumor volume at 50 mg/kg, ip measured form days 4 to 14 days relative to untreated control; type: functional, organism-based; conditions: time 4-14 day
How it was run: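 Female athymic nu/nu mice, 4 weeks old, received 2 × 10^7 HD-MB3 cells in Matrigel subcutaneously in the left flank. At 150–200 mm3 they were randomised, n=7 per group, to JQ1 50 mg/kg ip daily or vehicle for 28 days or until tumours exceeded 1000 mm3. Calipers were used, with volume = (breadth × length × height)/2. Time to 1000 mm3 was analysed by Kaplan-Meier.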

SMILES: Cc1sc2c(c1C)C(c1ccc(Cl)cc1)=N[C@@H](CC(=O)OC(C)(C)C)c1nnc(C)n1-2
- Activity [1]: Active
- IC50 [2]: > 1000 nM
- IC50 [3]: 477 nM
- Activity [4]: Active
- inhibition [5]: Active
- Activity [6]: Active
- Activity [7]: Active
- inhibition [8]: Active
- inhibition [9]: Active
- IC50 [10]: 78 nM
- IC50 [11]: 157 nM
- Activity [12]: Active
- Activity [13]: Active
- Activity [14]: Active
- IC50 [15]: 544 nM
- IC50 [16]: 123 nM
- IC50 [17]: 897 nM
- Activity [18]: Active
- IC50 [19]: > 1000 nM
- Activity [20]: Active
- Activity [21]: Active
- Activity [22]: Active
- Activity [23]: Active
- inhibition [24]: Active
- Activity [25]: Active
- IC50 [26]: 244 nM
- IC50 [27]: 172 nM
- Activity [28]: Active
